Results published in ChEMBL document CHEMBL1914346, “Discovery and synthesis of novel substituted benzocoumarins as orally active lipid modulating agents” (Bioorg Med Chem Lett, 2011).

Columns and labels:
Syrian golden hamster [1] = test: Antidyslipidemic activity in high fat diet-fed dyslipidemic syrian golden hamster model assessed as increase in serum HDL level at 10 mg/kg, po administered once daily for 7 days relative to vehicle treated control; assay type: functional, Mesocricetus auratus
In short: (§1)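 Male Golden Syrian hamsters, 12 weeks old, 110 ± 10 g, eight per group, fed high-fat diet plus fructose daily on days 1–10. Oral dosing once daily on days 4–10 in 0.1% gum acacia; HFD-fed vehicle animals served as controls. After the last dose, retro-orbital blood was taken into EDTA and plasma lipids were measured enzymatically on an autoanalyzer. Results are % change versus HFD controls; t-test/ANOVA, p<0.05.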

Syrian golden hamster [2] = test: Antidyslipidemic activity in high fat diet-fed dyslipidemic syrian golden hamster model assessed as decrease in serum LDL level at 10 mg/kg, po administered once daily for 7 days relative to vehicle treated control; assay type: functional, Mesocricetus auratus; parameters: scale not given: the % may be the effect or the level left; in short: as §1
Syrian golden hamster [3] = test: Antidyslipidemic activity in high fat diet-fed dyslipidemic syrian golden hamster model assessed as decrease in serum total cholesterol level at 10 mg/kg, po administered once daily for 7 days relative to vehicle treated control; assay type: functional, Mesocricetus auratus; parameters: scale not given: the % may be the effect or the level left; in short: as §1
Syrian golden hamster [4] = test: Antidyslipidemic activity in high fat diet-fed dyslipidemic syrian golden hamster model assessed as increase in serum ratio of serum HDL/total cholesterol level at 10 mg/kg, po administered once daily for 7 days relative to vehicle treated control; assay type: functional, Mesocricetus auratus; in short: as §1
Syrian golden hamster [5] = test: Antidyslipidemic activity in high fat diet-fed dyslipidemic syrian golden hamster model assessed as decrease in serum triglyceride level at 10 mg/kg, po administered once daily for 7 days relative to vehicle treated control; assay type: functional, Mesocricetus auratus; parameters: scale not given: the % may be the effect or the level left; in short: as §1
[6] = Antioxidant activity assessed as trolox equivalent by TEAC assay; assay type: functional
Syrian golden hamster [7] = test: Toxicity in syrian golden hamster; assay type: organism-based, Mesocricetus auratus; settings: in vivo
In short: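 HFD-fed male Golden Syrian hamsters, eight per group, dosed orally at 10 mg/kg once daily for 7 days in 0.1% gum acacia. Body weight was recorded daily and food intake was monitored, then compared with HFD vehicle controls.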

Syrian golden hamster [8] = test: Antidyslipidemic activity in high fat diet-fed dyslipidemic syrian golden hamster model assessed as decrease in serum HDL level at 10 mg/kg, po administered once daily for 7 days relative to vehicle treated control; assay type: functional, Mesocricetus auratus; parameters: scale not given: the % may be the effect or the level left
In short: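 Male Golden Syrian hamsters (12 weeks, 110 ± 10 g) fed high fat diet with fructose daily days 1–10; dosed orally once daily days 4–10 in 0.1% gum acacia vehicle, eight per group. Blood drawn from retro-orbital plexus into EDTA after last dose; plasma HDL-C by enzymatic auto-analyzer. Reported as % change versus vehicle-treated HFD group; t-test/ANOVA, p < 0.05.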

Syrian golden hamster [9] = test: Antidyslipidemic activity in high fat diet-fed dyslipidemic syrian golden hamster model assessed as decrease in serum LDL level at 10 mg/kg relative to vehicle treated control; assay type: functional, Mesocricetus auratus; parameters: scale not given: the % may be the effect or the level left
In short: (§2)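 Dose-response run on a separate set of high-fat/fructose-fed male Golden Syrian hamsters given oral doses of 2.5, 5, 10 and 25 mg/kg. Plasma TC, TG, HDL-C and LDL-C were measured by standard enzymatic methods on a clinical autoanalyzer. HDL/TC ratio was calculated. Results are % change relative to HFD-fed vehicle (gum acacia) controls.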

[10] = target: T1, 3-hydroxy-3-methylglutaryl-coenzyme A reductase (Homo sapiens) (UniProt P04035); test: Inhibition of HMG-CoA reductase using HMG-CoA as substrate at 100 uM
T1 sequence (whole entry): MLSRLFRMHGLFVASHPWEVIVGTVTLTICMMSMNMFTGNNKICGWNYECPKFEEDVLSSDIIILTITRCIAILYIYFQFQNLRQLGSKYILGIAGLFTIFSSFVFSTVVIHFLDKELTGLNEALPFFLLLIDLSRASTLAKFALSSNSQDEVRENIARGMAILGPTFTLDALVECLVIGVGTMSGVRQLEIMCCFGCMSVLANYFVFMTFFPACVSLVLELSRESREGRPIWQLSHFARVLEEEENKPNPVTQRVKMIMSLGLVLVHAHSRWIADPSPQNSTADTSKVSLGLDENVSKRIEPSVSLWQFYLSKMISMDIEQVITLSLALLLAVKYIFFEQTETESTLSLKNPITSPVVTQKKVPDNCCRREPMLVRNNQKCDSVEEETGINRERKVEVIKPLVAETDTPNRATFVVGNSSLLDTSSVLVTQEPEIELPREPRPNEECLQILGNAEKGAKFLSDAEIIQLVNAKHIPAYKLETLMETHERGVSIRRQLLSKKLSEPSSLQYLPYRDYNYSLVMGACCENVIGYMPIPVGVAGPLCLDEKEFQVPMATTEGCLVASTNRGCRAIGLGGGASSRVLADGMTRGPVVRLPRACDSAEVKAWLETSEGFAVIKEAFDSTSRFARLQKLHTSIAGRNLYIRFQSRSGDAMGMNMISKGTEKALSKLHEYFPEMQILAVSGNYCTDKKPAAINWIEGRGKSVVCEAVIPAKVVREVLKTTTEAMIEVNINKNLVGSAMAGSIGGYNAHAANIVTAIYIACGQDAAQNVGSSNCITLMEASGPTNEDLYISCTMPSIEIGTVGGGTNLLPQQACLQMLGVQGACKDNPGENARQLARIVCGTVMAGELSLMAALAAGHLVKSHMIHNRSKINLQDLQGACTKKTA
In short: (§3)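 HMG-CoA reductase kit assay using supplied HMGR enzyme, HMG-CoA substrate, NADPH and assay buffer. Test concentrations were 5, 10, 25, 50 and 100 µM, with % inhibition recorded at each.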

[11] = target: T1, 3-hydroxy-3-methylglutaryl-coenzyme A reductase (Homo sapiens); test: Inhibition of HMG-CoA reductase using HMG-CoA as substrate at 25 uM; in short: as §3
Syrian golden hamster [12] = test: Antidyslipidemic activity in high fat diet-fed dyslipidemic syrian golden hamster model assessed as increase in serum ratio of HDL/total cholesterol level at 2.5 mg/kg relative to vehicle treated control; assay type: functional, Mesocricetus auratus; in short: as §2
Syrian golden hamster [13] = test: Antidyslipidemic activity in high fat diet-fed dyslipidemic syrian golden hamster model assessed as decrease in serum triglyceride level at 2.5 mg/kg relative to vehicle treated control; assay type: functional, Mesocricetus auratus; parameters: scale not given: the % may be the effect or the level left; in short: as §2
Syrian golden hamster [14] = test: Antidyslipidemic activity in high fat diet-fed dyslipidemic syrian golden hamster model assessed as decrease in serum triglyceride level at 5 mg/kg relative to vehicle treated control; assay type: functional, Mesocricetus auratus; parameters: scale not given: the % may be the effect or the level left; in short: as §2
Syrian golden hamster [15] = test: Antidyslipidemic activity in high fat diet-fed dyslipidemic syrian golden hamster model assessed as decrease in serum total cholesterol level at 25 mg/kg relative to vehicle treated control; assay type: functional, Mesocricetus auratus; parameters: scale not given: the % may be the effect or the level left; in short: as §2
Syrian golden hamster [16] = test: Antidyslipidemic activity in high fat diet-fed dyslipidemic syrian golden hamster model assessed as decrease in serum total cholesterol level at 2.5 mg/kg relative to vehicle treated control; assay type: functional, Mesocricetus auratus; parameters: scale not given: the % may be the effect or the level left; in short: as §2
Syrian golden hamster [17] = test: Antidyslipidemic activity in high fat diet-fed dyslipidemic syrian golden hamster model assessed as increase in serum ratio of HDL/total cholesterol level at 5 mg/kg relative to vehicle treated control; assay type: functional, Mesocricetus auratus; in short: as §2
Syrian golden hamster [18] = test: Antidyslipidemic activity in high fat diet-fed dyslipidemic syrian golden hamster model assessed as decrease in serum triglyceride level at 25 mg/kg relative to vehicle treated control; assay type: functional, Mesocricetus auratus; parameters: scale not given: the % may be the effect or the level left; in short: as §2
Syrian golden hamster [19] = test: Antidyslipidemic activity in high fat diet-fed dyslipidemic syrian golden hamster model assessed as decrease in serum LDL level at 25 mg/kg relative to vehicle treated control; assay type: functional, Mesocricetus auratus; parameters: scale not given: the % may be the effect or the level left; in short: as §2
[20] = target: T1, 3-hydroxy-3-methylglutaryl-coenzyme A reductase (Homo sapiens); test: Inhibition of HMG-CoA reductase using HMG-CoA as substrate at 5 uM; in short: as §3
[21] = target: T1, 3-hydroxy-3-methylglutaryl-coenzyme A reductase (Homo sapiens); test: Inhibition of HMG-CoA reductase using HMG-CoA as substrate at 10 uM; in short: as §3
Syrian golden hamster [22] = test: Antidyslipidemic activity in high fat diet-fed dyslipidemic syrian golden hamster model assessed as increase in serum ratio of HDL/total cholesterol level at 25 mg/kg relative to vehicle treated control; assay type: functional, Mesocricetus auratus; in short: as §2
[23] = target: T1, 3-hydroxy-3-methylglutaryl-coenzyme A reductase (Homo sapiens); test: Inhibition of HMG-CoA reductase using HMG-CoA as substrate at 50 uM; in short: as §3
Syrian golden hamster [24] = test: Antidyslipidemic activity in high fat diet-fed dyslipidemic syrian golden hamster model assessed as decrease in serum triglyceride level at 10 mg/kg relative to vehicle treated control; assay type: functional, Mesocricetus auratus; parameters: scale not given: the % may be the effect or the level left; in short: as §2
Syrian golden hamster [25] = test: Antidyslipidemic activity in high fat diet-fed dyslipidemic syrian golden hamster model assessed as decrease in serum LDL level at 5 mg/kg relative to vehicle treated control; assay type: functional, Mesocricetus auratus; parameters: scale not given: the % may be the effect or the level left; in short: as §2
Syrian golden hamster [26] = test: Antidyslipidemic activity in high fat diet-fed dyslipidemic syrian golden hamster model assessed as decrease in serum total cholesterol level at 5 mg/kg relative to vehicle treated control; assay type: functional, Mesocricetus auratus; parameters: scale not given: the % may be the effect or the level left; in short: as §2
Syrian golden hamster [27] = test: Antidyslipidemic activity in high fat diet-fed dyslipidemic syrian golden hamster model assessed as decrease in serum LDL level at 2.5 mg/kg relative to vehicle treated control; assay type: functional, Mesocricetus auratus; parameters: scale not given: the % may be the effect or the level left; in short: as §2
Syrian golden hamster [28] = test: Antidyslipidemic activity in high fat diet-fed dyslipidemic syrian golden hamster model assessed as decrease in serum total cholesterol level at 10 mg/kg relative to vehicle treated control; assay type: functional, Mesocricetus auratus; parameters: scale not given: the % may be the effect or the level left; in short: as §2
Syrian golden hamster [29] = test: Antidyslipidemic activity in high fat diet-fed dyslipidemic syrian golden hamster model assessed as increase in serum ratio of HDL/total cholesterol level at 10 mg/kg relative to vehicle treated control; assay type: functional, Mesocricetus auratus; in short: as §2

CC(C)c1c(C(=O)Nc2ccccc2)c(-c2ccccc2)c(-c2ccc(F)cc2)n1CC[C@@H](O)C[C@@H](O)CC(=O)O [ATORVASTATIN]
Activity (Syrian golden hamster [1]): 2% | Activity (Syrian golden hamster [2]): 23% | Activity (Syrian golden hamster [3]): 25% | Activity (Syrian golden hamster [4]): 83% | Activity (Syrian golden hamster [5]): 67%

Cc1cc(=O)oc2c3c(ccc12)C(=O)/C(=C/NCCCO)C=C3C=O
Activity [6]: 1.46 mM | Activity (Syrian golden hamster [1]): 3% | Activity (Syrian golden hamster [2]): 21% | Activity (Syrian golden hamster [3]): 26% | Activity (Syrian golden hamster [4]): 39% | Activity (Syrian golden hamster [7]): Non-toxic | Activity (Syrian golden hamster [5]): 50%

Cc1cc(=O)oc2c3c(ccc12)C(=O)/C(=C/NCCBr)C=C3C=O
Activity [6]: 0.1 mM | Activity (Syrian golden hamster [2]): 10% | Activity (Syrian golden hamster [3]): 13% | Activity (Syrian golden hamster [4]): 15% | Activity (Syrian golden hamster [8]): 1% | Activity (Syrian golden hamster [7]): Non-toxic | Activity (Syrian golden hamster [5]): 40%

COc1cccc(CN/C=C2\C=C(C=O)c3c(ccc4c(C)cc(=O)oc34)C2=O)c1
Activity [6]: 1.26 mM | Activity (Syrian golden hamster [1]): 3% | Activity (Syrian golden hamster [2]): 59% | Activity (Syrian golden hamster [3]): 47% | Activity (Syrian golden hamster [4]): 93% | Activity (Syrian golden hamster [7]): Non-toxic | Activity (Syrian golden hamster [5]): 52%

Cc1cc(=O)oc2c3c(ccc12)C(=O)/C(=C/NC12CC4CC(CC(C4)C1)C2)C=C3C=O
Activity [6]: 0.99 mM | Activity (Syrian golden hamster [1]): 1% | Activity (Syrian golden hamster [2]): 59% | Activity (Syrian golden hamster [3]): 48% | Activity (Syrian golden hamster [4]): 93% | Activity (Syrian golden hamster [7]): Non-toxic | Activity (Syrian golden hamster [5]): 48%

Cc1cccc(C)c1N/C=C1\C=C(C=O)c2c(ccc3c(C)cc(=O)oc23)C1=O
Activity [6]: 0.99 mM | Activity (Syrian golden hamster [1]): 1% | Activity (Syrian golden hamster [2]): 40% | Activity (Syrian golden hamster [3]): 30% | Activity (Syrian golden hamster [4]): 43% | Activity (Syrian golden hamster [7]): Non-toxic | Activity (Syrian golden hamster [5]): 16%

COc1ccc(CN/C=C2\C=C(C=O)c3c(ccc4c(C)cc(=O)oc34)C2=O)cc1
Activity [6]: 1.36 mM | Activity (Syrian golden hamster [1]): 1% | Activity (Syrian golden hamster [2]): 54% | Activity (Syrian golden hamster [9]): 14% | inhibition [10]: 63.8% | Activity (Syrian golden hamster [3]): 47% | inhibition [11]: 40.3% | Activity (Syrian golden hamster [4]): 80% | Activity (Syrian golden hamster [12]): 18% | Activity (Syrian golden hamster [13]): 35% | Activity (Syrian golden hamster [14]): 38% | Activity (Syrian golden hamster [15]): 45% | Activity (Syrian golden hamster [16]): 19% | Activity (Syrian golden hamster [17]): 26% | Activity (Syrian golden hamster [18]): 61% | Activity (Syrian golden hamster [19]): 19% | inhibition [20]: 26.1% | inhibition [21]: 34.2% | Activity (Syrian golden hamster [22]): 86% | Activity (Syrian golden hamster [7]): Non-toxic | inhibition [23]: 50.1% | Activity (Syrian golden hamster [24]): 58% | Activity (Syrian golden hamster [5]): 70% | Activity (Syrian golden hamster [25]): 8% | Activity (Syrian golden hamster [26]): 18% | Activity (Syrian golden hamster [27]): 3% | Activity (Syrian golden hamster [28]): 39% | Activity (Syrian golden hamster [29]): 71%
